Target: Multidrug resistance-associated protein 1 (Homo sapiens, UniProt P33527)
Assay: Inhibition of MRP1 in human 2008/MRP1 cells assessed as potentiation of doxorubicin-induced cytotoxicity by measuring cell survival at 2 uM after 5 days by MTS assay relative to control
Format: cell-based
Settings: 120 h
In short: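 2008/MRP1 cells (retroviral human MRP1 transfectant; RPMI 1640, 10% FBS) at 4,000 per well, with 100 nM doxorubicin plus crude, unpurified click products in DMSO: 2 µM in the primary screen, 1 µM in the secondary. Incubated 5 days at 37 °C. MTS/PMS added for 2 h at 37 °C, absorbance read at 490 nm. % survival is relative to wells without DOX or product. Run in triplicate, at least three experiments.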

Chain of Multidrug resistance-associated protein 1 (P33527 whole entry): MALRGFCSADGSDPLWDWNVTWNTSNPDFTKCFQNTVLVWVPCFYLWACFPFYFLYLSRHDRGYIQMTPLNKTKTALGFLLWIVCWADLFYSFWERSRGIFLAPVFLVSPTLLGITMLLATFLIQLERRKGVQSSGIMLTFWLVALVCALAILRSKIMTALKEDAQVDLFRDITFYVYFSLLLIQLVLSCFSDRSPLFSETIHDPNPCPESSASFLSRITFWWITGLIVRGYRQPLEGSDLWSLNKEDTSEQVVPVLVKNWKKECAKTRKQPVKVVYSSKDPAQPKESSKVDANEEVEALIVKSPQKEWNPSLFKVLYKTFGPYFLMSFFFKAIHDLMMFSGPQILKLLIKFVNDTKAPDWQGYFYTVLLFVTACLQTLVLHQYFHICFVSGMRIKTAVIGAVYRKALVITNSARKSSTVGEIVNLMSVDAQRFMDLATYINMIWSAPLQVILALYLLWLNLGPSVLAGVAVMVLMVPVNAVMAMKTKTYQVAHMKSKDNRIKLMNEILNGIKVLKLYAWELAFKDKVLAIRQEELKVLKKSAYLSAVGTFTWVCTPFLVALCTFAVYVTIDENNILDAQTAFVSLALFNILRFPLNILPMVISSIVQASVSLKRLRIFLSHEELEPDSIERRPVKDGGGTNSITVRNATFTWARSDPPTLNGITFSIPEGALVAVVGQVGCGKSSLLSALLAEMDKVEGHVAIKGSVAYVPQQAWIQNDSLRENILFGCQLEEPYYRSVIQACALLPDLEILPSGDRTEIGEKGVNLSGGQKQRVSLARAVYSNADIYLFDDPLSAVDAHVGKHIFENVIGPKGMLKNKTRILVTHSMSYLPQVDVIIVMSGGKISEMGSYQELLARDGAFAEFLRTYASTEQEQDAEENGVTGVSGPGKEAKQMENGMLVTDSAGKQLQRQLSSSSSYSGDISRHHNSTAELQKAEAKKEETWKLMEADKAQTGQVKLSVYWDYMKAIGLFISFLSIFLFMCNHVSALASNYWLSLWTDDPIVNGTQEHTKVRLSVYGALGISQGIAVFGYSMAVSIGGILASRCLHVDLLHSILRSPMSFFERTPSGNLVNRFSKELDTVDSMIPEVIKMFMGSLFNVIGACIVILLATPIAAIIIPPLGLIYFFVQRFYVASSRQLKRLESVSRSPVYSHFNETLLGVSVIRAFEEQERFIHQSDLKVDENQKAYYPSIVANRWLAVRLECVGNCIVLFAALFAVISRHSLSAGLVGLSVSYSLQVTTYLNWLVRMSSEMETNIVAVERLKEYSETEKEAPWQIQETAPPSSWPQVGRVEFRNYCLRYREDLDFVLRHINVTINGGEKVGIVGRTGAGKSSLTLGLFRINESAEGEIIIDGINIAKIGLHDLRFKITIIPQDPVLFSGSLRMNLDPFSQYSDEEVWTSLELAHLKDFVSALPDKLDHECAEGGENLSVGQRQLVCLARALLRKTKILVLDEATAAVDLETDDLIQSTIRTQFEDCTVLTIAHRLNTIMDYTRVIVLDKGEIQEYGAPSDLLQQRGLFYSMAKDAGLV

| SMILES | Survival [%] |
| --- | --- |
| O=C(/C=C/c1ccc(OCCCCc2cn(CCOCCOCCOc3ccc(-c4cc(=O)c5ccccc5o4)cc3)nn2)cc1)c1ccccc1O | 65 |
| O=c1cc(-c2ccc(OCCOCCOCCn3cc(CN4CCN(Cc5cn(CCOCCOCCOc6ccc(-c7cc(=O)c8cc(F)ccc8o7)cc6)nn5)CC4)nn3)cc2)oc2ccc(F)cc12 | 85 |
| O=C(/C=C/c1ccc(OCCCCc2cn(CCOCCOc3cccc(-c4oc5ccccc5c(=O)c4OCc4ccccc4)c3)nn2)cc1)c1ccccc1O | 83 |
| C#CCCCCOc1ccc(/C=C/C(=O)c2ccc(C)cc2O)cc1 | 100 |
| O=Cc1ccc(OCCCCc2cn(CCOCCOc3ccc(-c4oc5ccccc5c(=O)c4OCc4ccccc4)cc3)nn2)cc1 | 59 |
| [N-]=[N+]=NCCOCCOc1ccc2c(=O)cc(-c3ccccc3)oc2c1 | 91 |
| COc1cccc(COc2c(-c3ccc(OCCOCCn4cc(CCCCOc5ccc(/C=C/C(=O)c6ccc(C)cc6O)cc5)nn4)cc3)oc3ccccc3c2=O)c1 | 78 |
| COc1cccc(COc2c(-c3ccc(OCCOCCn4cc(CN(C)CCN(C)Cc5cn(CCOCCOc6ccc(-c7oc8ccccc8c(=O)c7OCc7cccc(OC)c7)cc6)nn5)nn4)cc3)oc3ccccc3c2=O)c1 | 64 |
| O=c1cc(-c2ccc(OCCOCCn3cc(CN(Cc4ccccc4)Cc4cn(CCOCCOc5ccc(-c6cc(=O)c7cc(F)ccc7o6)cc5)nn4)nn3)cc2)oc2ccc(F)cc12 | 70 |
| Cc1ccc2oc(-c3ccc(OCCOCCOCCn4cc(CN(C)CCN(C)Cc5cn(CCOCCOCCOc6ccc(-c7cc(=O)c8cc(C)ccc8o7)cc6)nn5)nn4)cc3)cc(=O)c2c1 | 76 |
| Cc1ccc(C(=O)/C=C/c2ccc(OCCCCc3cn(CCOCCOCCOc4ccc(-c5cc(=O)c6cc(C)ccc6o5)cc4)nn3)cc2)c(O)c1 | 61 |
| O=c1cc(-c2ccccc2)oc2cc(OCCCCc3cn(CCOCCOCCOc4ccc5c(=O)cc(-c6ccccc6)oc5c4)nn3)ccc12 | 61 |
| Cc1ccc2oc(-c3ccc(OCCOCCOCCn4cc(CCCOc5ccc(-c6cc(=O)c7ccccc7o6)cc5)nn4)cc3)cc(=O)c2c1 | 51 |
| CCc1ccc(O)c(C(=O)/C=C/c2ccc(OCCCCc3cn(CCOCCOCCOc4ccc(-c5cc(=O)c6cc(F)ccc6o5)cc4)nn3)cc2)c1 | 67 |
| O=c1cc(-c2ccccc2)oc2cc(OCCOCc3cn(CCOc4cccc5c(=O)cc(-c6ccccc6)oc45)nn3)ccc12 | 68 |
| O=C(/C=C/c1ccc(OCCCCc2cn(CCOc3cccc4c(=O)cc(-c5ccccc5)oc34)nn2)cc1)c1ccccc1O | 85 |
| CN(CCN(C)Cc1cn(CCOCCOCCOc2ccc(-c3cc(=O)c4ccccc4o3)cc2)nn1)Cc1cn(CCOCCOCCOc2ccc(-c3cc(=O)c4ccccc4o3)cc2)nn1 | 71 |
| Cc1ccc(C(=O)/C=C/c2ccc(OCCCCc3cn(CCOCCOCCOc4ccc(-c5cc(=O)c6ccccc6o5)cc4)nn3)cc2)c(O)c1 | 55 |
| Cc1ccc2oc(-c3ccc(OCCOCCOCCn4cc(CCCCOc5ccc(/C=C/C(=O)c6ccc(F)cc6O)cc5)nn4)cc3)cc(=O)c2c1 | 63 |
| O=c1[nH]c(-c2ccc(OCCCc3cn(CCOCCOCCOc4ccc(-c5cc(=O)c6cc(F)ccc6o5)cc4)nn3)cc2)nc2ccccc12 | 51 |
| COCOc1cc(OCc2ccccc2)c2c(=O)cc(-c3ccc(OCCCc4cn(CCOCCOCCOc5ccc(-c6oc7ccccc7c(=O)c6OCc6ccccc6)cc5)nn4)cc3)oc2c1 | 89 |
| CN(CCN(C)Cc1cn(CCOCCOCCOc2ccc(-c3oc4ccccc4c(=O)c3OCc3ccccc3)cc2)nn1)Cc1cn(CCOCCOCCOc2ccc(-c3oc4ccccc4c(=O)c3OCc3ccccc3)cc2)nn1 | 84 |
| COc1cccc(COc2c(-c3ccc(OCCCCc4cn(CCOCCOc5ccc(-c6oc7ccccc7c(=O)c6OCc6cccc(OC)c6)cc5)nn4)cc3)oc3ccccc3c2=O)c1 | 57 |

| SMILES | Survival [%] |
| --- | --- |
| O=c1cc(-c2ccccc2)oc2cc(OCCn3cc(CN(Cc4cn(CCOc5ccc6occ(-c7ccccc7)c(=O)c6c5)nn4)Cc4cn(CCOc5ccc6occ(-c7ccccc7)c(=O)c6c5)nn4)nn3)ccc12 | 87 |
| Cc1ccc2oc(-c3ccc(OCCOCCOCCn4cc(COCCOc5ccc6c(=O)cc(-c7ccccc7)oc6c5)nn4)cc3)cc(=O)c2c1 | 54 |
| Cc1ccc(O)c(C(=O)/C=C/c2ccc(OCCCCc3cn(CCOCCOCCOc4ccc5c(=O)cc(-c6ccccc6)oc5c4)nn3)cc2)c1 | 84 |
| CN(CCN(C)Cc1cn(CCOc2ccc3occ(-c4ccccc4)c(=O)c3c2)nn1)Cc1cn(CCOc2ccc3c(=O)cc(-c4ccccc4)oc3c2)nn1 | 90 |
| O=Cc1ccc(OCCCCc2cn(CCOCCOCCOc3ccc4c(=O)cc(-c5ccccc5)oc4c3)nn2)cc1 | 81 |
| C#Cc1ccc(C#C)cc1 | 86 |
| Cc1ccc2oc(-c3ccc(OCCOCCOCCn4cc(-c5cccc(-c6cn(CCOCCOCCOc7ccc(-c8cc(=O)c9cc(C)ccc9o8)cc7)nn6)c5)nn4)cc3)cc(=O)c2c1 | 77 |
| Cc1ccc2oc(-c3ccc(OCCOCCOCCn4cc(CCCCOc5ccc(/C=C/C(=O)c6ccccc6O)cc5)nn4)cc3)cc(=O)c2c1 | 61 |
| O=C(/C=C/c1ccc(OCCCCc2cn(CCOCCOCCOc3ccc4c(=O)cc(-c5ccccc5)oc4c3)nn2)cc1)c1ccccc1O | 72 |
| O=C(/C=C/c1ccc(OCCCCc2cn(CCOCCOCCOc3ccc(-c4cc(=O)c5cc(F)ccc5o4)cc3)nn2)cc1)c1ccccc1O | 56 |
| O=C(/C=C/c1ccc(OCCCCc2cn(CCOCCOc3ccc(-c4cc(=O)c5cc(F)ccc5o4)cc3)nn2)cc1)c1ccc(F)cc1O | 70 |
| O=c1c(OCc2ccccc2)c(-c2cccc(OCCOCCn3cc(CNc4ccccc4)nn3)c2)oc2ccccc12 | 92 |
| O=c1cc(-c2ccccc2)oc2cc(OCCCCc3cn(CCOCCOCCOc4ccc(-c5oc6ccccc6c(=O)c5OCc5ccccc5)cc4)nn3)ccc12 | 63 |
| O=c1cc(-c2ccc(OCCOCCOCCn3cc(-c4ccc(-c5cn(CCOCCOCCOc6ccc(-c7cc(=O)c8cc(F)ccc8o7)cc6)nn5)cc4)nn3)cc2)oc2ccc(F)cc12 | 83 |
| O=c1[nH]c(-c2ccc(OCCCc3cn(CCOCCOCCOc4ccc(-c5oc6ccccc6c(=O)c5OCc5ccccc5)cc4)nn3)cc2)nc2ccccc12 | 68 |
| C#CCCCOc1ccc(-c2cc(=O)c3ccccc3o2)cc1 | 74 |
| COc1cccc(COc2c(-c3ccc(OCCCCc4cn(CCOCCOc5ccc(-c6oc7ccccc7c(=O)c6OCc6ccccc6)cc5)nn4)cc3)oc3ccccc3c2=O)c1 | 68 |
| O=C(/C=C/c1ccc(OCCCCc2cn(CCOCCOCCOc3ccc4c(=O)cc(-c5ccccc5)oc4c3)nn2)cc1)c1ccc(F)cc1O | 67 |
| O=c1cc(-c2ccccc2)oc2cc(OCCOCCn3cc(-c4ccc(-c5cn(CCOCCOc6ccc7oc(-c8ccccc8)cc(=O)c7c6)nn5)cc4)nn3)ccc12 | 79 |
| O=c1cc(-c2ccccc2)oc2cc(OCCN(Cc3ccccc3)Cc3cn(CCOc4cccc5c(=O)cc(-c6ccccc6)oc45)nn3)ccc12 | 80 |
| O=c1cc(-c2ccccc2)oc2cc(OCCOCCOCCn3cc(CN(Cc4ccccc4)Cc4cn(CCOCCOCCOc5ccc6c(=O)cc(-c7ccccc7)oc6c5)nn4)nn3)ccc12 | 74 |
| [N-]=[N+]=NCCOCCOCCOc1ccc(-c2oc3ccccc3c(=O)c2OCc2ccccc2)cc1 | 74 |
| Cc1ccc2oc(-c3ccc(OCCCCc4cn(CCOc5cccc6c(=O)cc(-c7ccccc7)oc56)nn4)cc3)cc(=O)c2c1 | 75 |
